An excerpt weighted towards active compounds, which were near 2.8% of everything screened.
NPY-Y1 antag: NPY-Y1 (human) receptor antagonism. P25929. HEK293-CNG Y1 cells, membrane potential fluorescence; NPY at EC95, then isoproterenol. inhibition, % at 3.6 µM. hit rate 1% among 200,000. AID 1040;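 active = inhibition above the campaign mean inhibition of all tested compounds plus 3 SD, cut at about 20% in these data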
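Test system: HEK293 cells co-expressing NPY Y1 receptor and cyclic-nucleotide gated channel; Also added: NPY (25 nM), isoproterenol (1 µM), Ro 20-1724 (25 µM); Compound dosing: one concentration, 3.6 µM, in 0.4% DMSO; Timing: dye 3 h, compound 60 min room temperature, stimulation 45 min; Technique: Membrane-potential fluorescent dye readout.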
NPY-Y2 PAM-ag: human NPY-Y2 potentiation or agonism, primary screen; activation, % at 3.6 µM; AID 1359; hit rate 0.45% among 220,000; cells expressing NPY-Y2, potentiator/agonist read-out; P49146; in the data active = activation above about 27%;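 also: cells stimulated with NPY near EC25 plus isoproterenol at EC100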
Target sequence (P49146 whole entry, looked up): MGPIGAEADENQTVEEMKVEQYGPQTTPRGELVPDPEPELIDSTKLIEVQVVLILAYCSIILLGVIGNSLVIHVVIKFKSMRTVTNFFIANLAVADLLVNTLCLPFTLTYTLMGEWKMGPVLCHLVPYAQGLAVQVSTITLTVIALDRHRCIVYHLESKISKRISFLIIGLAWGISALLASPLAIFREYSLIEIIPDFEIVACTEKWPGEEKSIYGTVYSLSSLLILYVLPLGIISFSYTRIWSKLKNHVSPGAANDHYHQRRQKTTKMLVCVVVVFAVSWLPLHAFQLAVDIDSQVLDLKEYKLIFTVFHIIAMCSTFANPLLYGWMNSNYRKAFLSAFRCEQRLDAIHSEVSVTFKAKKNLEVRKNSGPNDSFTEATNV
EP2 antag: blocks the human prostaglandin E2 receptor EP2; C6 glioma cells expressing human EP2, cAMP TR-FRET; cells stimulated with saturating PGE2; inhibition, % at 25 µM; hit rate 0.52% among 260,000; AID 1422;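 active = percent inhibition above 40 after rounding to a whole number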;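 also: rat C6 glioma host cells with rolipram phosphodiesterase inhibitor present; the protocol text gives 20 µM as final concentration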
NPY Y2 blocker: antagonists of human neuropeptide Y receptor Y2; NPY-Y2 expressing cells, antagonist mode; hit rate 0.99% among 140,000; inhibition, % at 2.7 µM; P49146; in the data active = inhibition above about 17%
NPY-Y1 PAM-ag: human NPY-Y1 potentiation or agonism, primary screen; NPY-Y1 expressing cells, potentiator/agonist activation; activation, % at 3.6 µM; hit rate 0.37% among 220,000; AID 1304; in the data active = activation above about 33%, passing the limit was not always enough;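 also: cells stimulated with NPY at EC10 then isoproterenol at EC100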
EP2 mod: modulates human prostaglandin E2 receptor EP2 signaling; P43116; hit rate 0.83% among 260,000; AID 940; EP2-expressing cells, cAMP HTRF FRET, PGE2 co-stimulation; induction, % at 25 µM;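 active = compounds whose cAMP rise, as percent of the full-agonist control response, exceeds 60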;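 also: rat C6 glioma line stably carrying human EP2 under a CMV promoter; the protocol text gives 20 µM as final concentration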
A number is an active result; - = inactive; . = no result shown; ! = a repeat was not active.

SMILES	NPY-Y1 antag	NPY-Y2 PAM-ag	EP2 antag	NPY Y2 blocker	NPY-Y1 PAM-ag	EP2 mod
Cc1c(Cl)c(S(N)(=O)=O)cc(S(N)(=O)=O)c1NC(=O)c1ccc(Cl)cc1	.	.	45	.	.	-
O=c1[nH]c(=S)[nH]c2c1CN(CCCN1CCOCC1)CN2	.	.	101.9	.	.	-
CC(C)NC[C@H](O)c1ccc(O)c(O)c1	.	.	-	.	.	76!
CC(C)c1ncc(CN2CCC(O)(c3ccccc3F)CC2)cn1	.	.	-	.	.	-
CCC(=O)Nc1cc(NC(=O)CSc2nc3cccnc3n2C)ccc1C	.	.	-	.	.	-
COc1ccc2[nH]c(=O)c(CN(CC3CCCO3)S(=O)(=O)c3ccccc3Cl)cc2c1 (centres undefined)	.	.	-	.	.	-
Cc1cc(C)c2nc3c(c(N)c2c1)CCCC3 (tested in a mixture with another compound)	.	.	-	.	.	-
CCOC(=O)c1c(CCl)nc2ccccc2c1-c1ccccc1	.	-	-	.	-	87
N#CC1(Nc2ccc(-c3ccc(NC4(C#N)CCCC4)cc3)cc2)CCCC1	.	.	54.6	.	.	-
COCCNC(=O)C1CCN(S(=O)(=O)c2c(C)cc(C)cc2C)CC1	.	.	-	.	.	-
Cc1ccc2cc(CN(CCN(C)C)C(=S)NCCCN3CCOCC3)c(=O)[nH]c2c1	.	.	-	.	.	-
COc1cc(/C=C2\C(=O)NC(=S)N(c3ccc(Br)cc3C)C2=O)ccc1O	.	.	73.7	.	.	-
Cn1c(C(=O)NCCC2=CCCCC2)cc2c(=O)n3ccccc3nc21	-	-	-	-	-	63.2
CN(C)S(=O)(=O)Oc1cccc(C(=O)Nc2ccc(Cl)c(Cl)c2)c1	-	-	40	-	-	-
COC(=O)c1cccc(NCc2cc3c(C)nn(-c4ccccc4)c3[nH]c2=O)c1	.	.	-	.	.	-
Cc1ccc(-n2ncc3c(=O)n(CC(=O)N4CCCCC4C)cnc32)cc1 (centres undefined)	.	.	-	.	.	-
CCCC(c1nnnn1Cc1ccco1)N1CCN(c2cc(Cl)ccc2C)CC1 (centres undefined)	28.7	-	-	27.3	-	-
Cc1ccccc1OCC(O)CN (centres undefined)	-	44	-	-	80	-
CN1CCN(Cc2nc3ccccc3c(=O)n2Cc2nc(-c3ccc([N+](=O)[O-])cc3)cs2)CC1	-	-	49	-	-	-
COc1ccc2cc(C)c3nnc(SCC(=O)Nc4ccccc4OC)n3c2c1	.	.	-	.	.	-
CC1CN(c2oc(COc3ccc(Cl)cc3Cl)nc2C#N)CC(C)O1 (centres undefined)	29	-	-	23	-	-
CN(C)CCCCN1CCc2c(n(C)c3ccccc23)C1=O	.	.	50	.	.	-
CCO/C=C1/C(=O)N(C(C)=O)c2ccccc21	-	-	-	-	-	-
O=C(CSc1nc2c(sc3ccccc32)c(=O)n1CCCN1CCCC1)NCc1ccccc1	-	-	-	.	-	-
CC1CCN(CCCOc2ccc(OCc3ccccc3)cc2)CC1	23.9	-	-	22.5	-	-
SMILES	NPY-Y1 antag	NPY-Y2 PAM-ag	EP2 antag	NPY Y2 blocker	NPY-Y1 PAM-ag	EP2 mod
Cc1cccc2c1N(CCOc1ccc(C(C)(C)C)cc1)C(=O)C2=O	-	-	-	-	-	-
CCOC(=O)c1cc(OC(=O)c2ccccc2)n(-c2ccccc2)n1	-	-	-	-	-	62
O=C(c1ccccc1)c1ccccc1N1C(=O)C=CC1=O	.	-	44.8	.	-	-
CCCCN(CC(=O)Nc1c(C)cccc1CC)C(=O)SCC	22	-	-	31	-	-
COc1ccc(O[C@H]2C=C[C@@H](c3ccccc3)O[C@@H]2CO/N=C(\C)CCN2CCCCc3nc(C)c(C)cc32)cc1	22	-	.	21	-	-
CC(Sc1nnc(-c2ccc(C(C)(C)C)cc2)o1)C(=O)O (centres undefined)	.	.	-	.	.	-
Cc1cccc2nc(C(C)C)c(NC3CCCC3)n12	.	.	-	.	.	-
O=Cc1cn(-c2ccccc2)nc1-c1cc2c(ccc3ccccc32)oc1=O	-	-	.	-	-	-
CC(C(=O)Nc1ccc(OCc2ccccc2)cc1)N1CCCC1 (centres undefined)	-	-	-	.	-	-
CCC(C)(C(=O)NC1CCCCC1)N(Cc1ccco1)C(=O)c1ccc2c(c1)OCO2 (centres undefined)	49.0	-	-	43.1	-	-
O=C(Nc1ccc(-c2noc(-c3cccs3)n2)cc1)c1cccnc1	-	-	69	-	-	-
COc1ccccc1NC(=O)CSc1nc(C2CCCCC2)nc2ccccc12	.	.	-	.	.	78.6
CCc1ccc(S(=O)(=O)/N=C2\C=CC(=O)c3ccccc32)cc1	-	-	-	.	-	-
COC(=O)c1c(NC(=O)c2ccc(F)cc2)sc(C(=O)Nc2cccc(OC)c2)c1C	.	.	-	.	.	-
O=C(CN1CCN(Cc2ccc3c(c2)OCO3)CC1)N1CCOCC1	.	.	-	.	.	-
CCC1=C(C[C@H]2NCCc3ccccc32)C[C@H]2c3cc(OC)c(OC)cc3CCN2C1	.	.	53.1	.	.	-
COc1cccc2sc(N(CCN(C)C)C(=O)/C=C/c3cccs3)nc12	-	100.0	-	.	97.6	-
O=C(Cn1nc(CNc2ccc(Cl)cc2)[n+]2c1CCCCC2)c1ccccc1	-	-	-	-	-	-
COc1ccc(NC(=O)c2ccco2)cc1NC(=O)COc1ccc(C(C)C)cc1	.	.	-	.	.	-
CN(C)S(=O)(=O)N1CCC(n2nc(C3CC3)ccc2=O)CC1	.	.	-	.	.	-
COCCn1nnnc1C(c1cc2ccc(OC)cc2[nH]c1=O)N1CCCCCC1 (centres undefined)	.	.	-	.	.	-
Cc1c(C(=O)CN2CCSCC2)c2ccccc2n1C	-	-	-	-	-	-
CCOc1ccccc1C1C(C#N)=C(N)Oc2cc(N)ccc21 (centres undefined)	-	49	-	-	113	-
O=C1C(=Cc2cccnc2)C(=O)c2ccccc21	.	.	42	.	.	-
CCN(CC)S(=O)(=O)c1ccc(Cl)c(NC(=O)c2cc(Cl)cc(Cl)c2)c1	-	-	-	-	-	-
SMILES	NPY-Y1 antag	NPY-Y2 PAM-ag	EP2 antag	NPY Y2 blocker	NPY-Y1 PAM-ag	EP2 mod
O=C(Cn1ncc2cccn2c1=O)Nc1ccc2c(c1)OCCO2	.	.	-	.	.	-
O=C(CCN1C(=O)c2ccccc2S1(=O)=O)N1CCCCC1c1nc2ccccc2[nH]1 (centres undefined)	.	.	.	.	.	-
CCOC(=O)c1c(NC(=O)C2COc3ccccc3O2)sc2c1CC(C)(C)NC2(C)C (centres undefined)	45.0	-	-	21.0	-	-
Cc1nn(C(C)(C)C)c(OC(=O)c2ccc3c(c2)OCO3)c1Sc1ccccc1	47.7	-	-	29.5	-	-
CCOC(=O)c1cc(OC(=O)c2cccc([N+](=O)[O-])c2)n(-c2ccccc2)n1	-	-	-	-	-	-
CCN(CC)C(=O)N1CCC(Cn2nc(-c3ccc(F)cc3)ccc2=O)CC1	.	.	.	.	.	-
CCOC(=O)CC(=O)CSc1nc2c(C)ccc(C)c2cc1CC	.	.	-	.	.	95
CCN(CC)c1ccc(/C=N/Nc2nc3ccccc3[nH]2)c(O)c1	-	-	61.2	-	-	-
O=C(O)CCC(O)=C1S(=O)(=O)OCCOS1(=O)=O	.	.	42.5	.	.	-
O=C(O)[C@@H](Cc1c[nH]c2ccccc12)C(=O)NO	.	.	-	.	.	-
Cc1c(OCc2ccccc2)cccc1OCc1ccccc1	-	-	-	-	-	-

From PubChem BioAssay
